Reference: ChEMBL document CHEMBL1765020, “Synthesis and structure-affinity relationships of novel dibenzylideneacetone derivatives as probes for β-amyloid plaques” (J Med Chem, 2011)

Assays:
Brain [1] = test: Ratio of drug uptake in ddY mouse brain at 1 uCi/100 uL, iv after 2 mins to drug uptake in ddY mouse brain at 1 uCi/100 uL, iv after 60 mins; assay type: ADME, organism-based; settings: in vivo
Outline: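 Normal female ddY mice (5 weeks) received the radiotracer iv, and brain uptake (% ID/g, n = 4) was measured by gamma counting at 2 and 60 min. The index is brain uptake at 2 min divided by brain uptake at 60 min.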

[2] = Partition coefficient, log D of the compound; assay type: physicochemical; settings: octanol/water
Outline: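 Radiotracer partitioned between n-octanol and PBS: vortexed 3 min at room temperature, centrifuged 5 min at 3000 rpm. Weighed samples of the octanol (100 μL) and buffer (500 μL) layers were counted. log D is the log of the ratio of counts per gram, octanol versus PBS.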

Blood [3] = test: Biodistribution in ddY mouse blood at 1 uCi/100 uL, iv after 2 mins by gamma counting; assay type: ADME, organism-based; settings: in vivo
Outline: (§1)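 Normal female ddY mice (5 weeks, about 20 g; n = 4 per group) received radiotracer iv. Organs were removed and weighed at 2–120 min and counted in a γ-counter. Percent dose per gram of wet tissue was calculated against diluted aliquots of the injected material and reported as mean ± SD.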

Brain [4] = test: Biodistribution in ddY mouse brain at 1 uCi/100 uL, iv after 2 mins by gamma counting; assay type: ADME, organism-based; settings: in vivo; outline: as §1
Heart [5] = test: Biodistribution in ddY mouse heart at 1 uCi/100 uL, iv after 2 mins by gamma counting; assay type: ADME, organism-based; settings: in vivo; outline: as §1
Liver [6] = test: Biodistribution in ddY mouse liver at 1 uCi/100 uL, iv after 2 mins by gamma counting; assay type: ADME, organism-based; settings: in vivo
Spleen [7] = test: Biodistribution in ddY mouse spleen at 1 uCi/100 uL, iv after 2 mins by gamma counting; assay type: ADME, organism-based; settings: in vivo
Lung [8] = test: Biodistribution in ddY mouse lung at 1 uCi/100 uL, iv after 2 mins by gamma counting; assay type: ADME, organism-based; settings: in vivo
Kidney [9] = test: Biodistribution in ddY mouse kidney at 1 uCi/100 uL, iv after 2 mins by gamma counting; assay type: ADME, organism-based; settings: in vivo; outline: as §1
Stomach [10] = test: Biodistribution in ddY mouse stomach at 1 uCi/100 uL, iv after 2 mins by gamma counting; assay type: ADME, organism-based; settings: in vivo
Intestine [11] = test: Biodistribution in ddY mouse intestine at 1 uCi/100 uL, iv after 2 mins by gamma counting; assay type: ADME, organism-based; settings: in vivo; outline: as §1
Thyroid gland [12] = test: Biodistribution in ddY mouse thyroid at 1 uCi/100 uL, iv after 2 mins by gamma counting; assay type: ADME, organism-based; settings: in vivo
Blood [13] = test: Biodistribution in ddY mouse blood at 1 uCi/100 uL, iv after 15 mins by gamma counting; assay type: ADME, organism-based; settings: in vivo, 0.25 h; outline: as §1
Brain [14] = test: Biodistribution in ddY mouse brain at 1 uCi/100 uL, iv after 15 mins by gamma counting; assay type: ADME, organism-based; settings: in vivo, 0.25 h; outline: as §1
Heart [15] = test: Biodistribution in ddY mouse heart at 1 uCi/100 uL, iv after 15 mins by gamma counting; assay type: ADME, organism-based; settings: in vivo, 0.25 h; outline: as §1
Liver [16] = test: Biodistribution in ddY mouse liver at 1 uCi/100 uL, iv after 15 mins by gamma counting; assay type: ADME, organism-based; settings: in vivo, 0.25 h
Spleen [17] = test: Biodistribution in ddY mouse spleen at 1 uCi/100 uL, iv after 15 mins by gamma counting; assay type: ADME, organism-based; settings: in vivo, 0.25 h
Lung [18] = test: Biodistribution in ddY mouse lung at 1 uCi/100 uL, iv after 15 mins by gamma counting; assay type: ADME, organism-based; settings: in vivo, 0.25 h
Kidney [19] = test: Biodistribution in ddY mouse kidney at 1 uCi/100 uL, iv after 15 mins by gamma counting; assay type: ADME, organism-based; settings: in vivo, 0.25 h; outline: as §1
Stomach [20] = test: Biodistribution in ddY mouse stomach at 1 uCi/100 uL, iv after 15 mins by gamma counting; assay type: ADME, organism-based; settings: in vivo, 0.25 h
Intestine [21] = test: Biodistribution in ddY mouse intestine at 1 uCi/100 uL, iv after 15 mins by gamma counting; assay type: ADME, organism-based; settings: in vivo, 0.25 h; outline: as §1
Thyroid gland [22] = test: Biodistribution in ddY mouse thyroid at 1 uCi/100 uL, iv after 15 mins by gamma counting; assay type: ADME, organism-based; settings: in vivo, 0.25 h
Blood [23] = test: Biodistribution in ddY mouse blood at 1 uCi/100 uL, iv after 30 mins by gamma counting; assay type: ADME, organism-based; settings: in vivo, 0.5 h; outline: as §1
Brain [24] = test: Biodistribution in ddY mouse brain at 1 uCi/100 uL, iv after 30 mins by gamma counting; assay type: ADME, organism-based; settings: in vivo, 0.5 h; outline: as §1
Heart [25] = test: Biodistribution in ddY mouse heart at 1 uCi/100 uL, iv after 30 mins by gamma counting; assay type: ADME, organism-based; settings: in vivo, 0.5 h; outline: as §1
Liver [26] = test: Biodistribution in ddY mouse liver at 1 uCi/100 uL, iv after 30 mins by gamma counting; assay type: ADME, organism-based; settings: in vivo, 0.5 h
Spleen [27] = test: Biodistribution in ddY mouse spleen at 1 uCi/100 uL, iv after 30 mins by gamma counting; assay type: ADME, organism-based; settings: in vivo, 0.5 h
Lung [28] = test: Biodistribution in ddY mouse lung at 1 uCi/100 uL, iv after 30 mins by gamma counting; assay type: ADME, organism-based; settings: in vivo, 0.5 h
Kidney [29] = test: Biodistribution in ddY mouse kidney at 1 uCi/100 uL, iv after 30 mins by gamma counting; assay type: ADME, organism-based; settings: in vivo, 0.5 h
Stomach [30] = test: Biodistribution in ddY mouse stomach at 1 uCi/100 uL, iv after 30 mins by gamma counting; assay type: ADME, organism-based; settings: in vivo, 0.5 h
Intestine [31] = test: Biodistribution in ddY mouse intestine at 1 uCi/100 uL, iv after 30 mins by gamma counting; assay type: ADME, organism-based; settings: in vivo, 0.5 h; outline: as §1
Thyroid gland [32] = test: Biodistribution in ddY mouse thyroid at 1 uCi/100 uL, iv after 30 mins by gamma counting; assay type: ADME, organism-based; settings: in vivo, 0.5 h
Blood [33] = test: Biodistribution in ddY mouse blood at 1 uCi/100 uL, iv after 60 mins by gamma counting; assay type: ADME, organism-based; settings: in vivo, 1 h; outline: as §1
Brain [34] = test: Biodistribution in ddY mouse brain at 1 uCi/100 uL, iv after 60 mins by gamma counting; assay type: ADME, organism-based; settings: in vivo, 1 h; outline: as §1
Heart [35] = test: Biodistribution in ddY mouse heart at 1 uCi/100 uL, iv after 60 mins by gamma counting; assay type: ADME, organism-based; settings: in vivo, 1 h; outline: as §1
Liver [36] = test: Biodistribution in ddY mouse liver at 1 uCi/100 uL, iv after 60 mins by gamma counting; assay type: ADME, organism-based; settings: in vivo, 1 h
Spleen [37] = test: Biodistribution in ddY mouse spleen at 1 uCi/100 uL, iv after 60 mins by gamma counting; assay type: ADME, organism-based; settings: in vivo, 1 h
Lung [38] = test: Biodistribution in ddY mouse lung at 1 uCi/100 uL, iv after 60 mins by gamma counting; assay type: ADME, organism-based; settings: in vivo, 1 h
Kidney [39] = test: Biodistribution in ddY mouse kidney at 1 uCi/100 uL, iv after 60 mins by gamma counting; assay type: ADME, organism-based; settings: in vivo, 1 h
Stomach [40] = test: Biodistribution in ddY mouse stomach at 1 uCi/100 uL, iv after 60 mins by gamma counting; assay type: ADME, organism-based; settings: in vivo, 1 h
Intestine [41] = test: Biodistribution in ddY mouse intestine at 1 uCi/100 uL, iv after 60 mins by gamma counting; assay type: ADME, organism-based; settings: in vivo, 1 h; outline: as §1
Thyroid gland [42] = test: Biodistribution in ddY mouse thyroid at 1 uCi/100 uL, iv after 60 mins by gamma counting; assay type: ADME, organism-based; settings: in vivo, 1 h
Blood [43] = test: Biodistribution in ddY mouse blood at 1 uCi/100 uL, iv after 120 mins by gamma counting; assay type: ADME, organism-based; settings: in vivo, 2 h; outline: as §1
Brain [44] = test: Biodistribution in ddY mouse brain at 1 uCi/100 uL, iv after 120 mins by gamma counting; assay type: ADME, organism-based; settings: in vivo, 2 h; outline: as §1
Heart [45] = test: Biodistribution in ddY mouse heart at 1 uCi/100 uL, iv after 120 mins by gamma counting; assay type: ADME, organism-based; settings: in vivo, 2 h; outline: as §1
Liver [46] = test: Biodistribution in ddY mouse liver at 1 uCi/100 uL, iv after 120 mins by gamma counting; assay type: ADME, organism-based; settings: in vivo, 2 h
Spleen [47] = test: Biodistribution in ddY mouse spleen at 1 uCi/100 uL, iv after 120 mins by gamma counting; assay type: ADME, organism-based; settings: in vivo, 2 h
Lung [48] = test: Biodistribution in ddY mouse lung at 1 uCi/100 uL, iv after 120 mins by gamma counting; assay type: ADME, organism-based; settings: in vivo, 2 h
Kidney [49] = test: Biodistribution in ddY mouse kidney at 1 uCi/100 uL, iv after 120 mins by gamma counting; assay type: ADME, organism-based; settings: in vivo, 2 h; outline: as §1
Stomach [50] = test: Biodistribution in ddY mouse stomach at 1 uCi/100 uL, iv after 120 mins by gamma counting; assay type: ADME, organism-based; settings: in vivo, 2 h
Intestine [51] = test: Biodistribution in ddY mouse intestine at 1 uCi/100 uL, iv after 120 mins by gamma counting; assay type: ADME, organism-based; settings: in vivo, 2 h; outline: as §1
Thyroid gland [52] = test: Biodistribution in ddY mouse thyroid at 1 uCi/100 uL, iv after 120 mins by gamma counting; assay type: ADME, organism-based; settings: in vivo, 2 h

## CNc1ccc(/C=C/C(=O)/C=C/c2ccc([125I])cc2)cc1
Brain [1]
  Ratio: 6.59
[2]
  logD: 3.55
Blood [3]
  Drug uptake: 7.48 % ID/g
Brain [4]
  Drug uptake: 4.68 % ID/g
Heart [5]
  Drug uptake: 8.11 % ID/g
Liver [6]
  Drug uptake: 39.22 % ID/g
Spleen [7]
  Drug uptake: 4.57 % ID/g
Lung [8]
  Drug uptake: 9.67 % ID/g
Kidney [9]
  Drug uptake: 14.73 % ID/g
Stomach [10]
  Drug uptake: 3.26 % ID/organ
Intestine [11]
  Drug uptake: 3.53 % ID/g
Thyroid gland [12]
  Drug uptake: 18.2 % ID/g
Blood [13]
  Drug uptake: 6.02 % ID/g
Brain [14]
  Drug uptake: 2.62 % ID/g
Heart [15]
  Drug uptake: 4.14 % ID/g
Liver [16]
  Drug uptake: 40.83 % ID/g
Spleen [17]
  Drug uptake: 3.36 % ID/g
Lung [18]
  Drug uptake: 7.42 % ID/g
Kidney [19]
  Drug uptake: 16.49 % ID/g
Stomach [20]
  Drug uptake: 3.82 % ID/organ
Intestine [21]
  Drug uptake: 10.33 % ID/g
Thyroid gland [22]
  Drug uptake: 28.09 % ID/g
Blood [23]
  Drug uptake: 4.84 % ID/g
Brain [24]
  Drug uptake: 1.38 % ID/g
Heart [25]
  Drug uptake: 3.29 % ID/g
Liver [26]
  Drug uptake: 23.88 % ID/g
Spleen [27]
  Drug uptake: 2.22 % ID/g
Lung [28]
  Drug uptake: 6.18 % ID/g
Kidney [29]
  Drug uptake: 15.54 % ID/g
Stomach [30]
  Drug uptake: 3.17 % ID/organ
Intestine [31]
  Drug uptake: 13.19 % ID/g
Thyroid gland [32]
  Drug uptake: 27.78 % ID/g
Blood [33]
  Drug uptake: 3.35 % ID/g
Brain [34]
  Drug uptake: 0.71 % ID/g
Heart [35]
  Drug uptake: 1.74 % ID/g
Liver [36]
  Drug uptake: 22.63 % ID/g
Spleen [37]
  Drug uptake: 1.52 % ID/g
Lung [38]
  Drug uptake: 3.5 % ID/g
Kidney [39]
  Drug uptake: 10.46 % ID/g
Stomach [40]
  Drug uptake: 3.34 % ID/organ
Intestine [41]
  Drug uptake: 23.62 % ID/g
Thyroid gland [42]
  Drug uptake: 23.96 % ID/g
Blood [43]
  Drug uptake: 4.46 % ID/g
Brain [44]
  Drug uptake: 0.54 % ID/g
Heart [45]
  Drug uptake: 1.91 % ID/g
Liver [46]
  Drug uptake: 27.83 % ID/g
Spleen [47]
  Drug uptake: 1.23 % ID/g
Lung [48]
  Drug uptake: 3.9 % ID/g
Kidney [49]
  Drug uptake: 13.43 % ID/g
Stomach [50]
  Drug uptake: 4.49 % ID/organ
Intestine [51]
  Drug uptake: 41.29 % ID/g
Thyroid gland [52]
  Drug uptake: 72.93 % ID/g
